The full list was thinned out, with hits kept by preference.
T cruzi intra: inhibitors of intracellular Trypanosoma cruzi. intracellular Trypanosoma cruzi in host cells, plate reader. activity score (inhibition), % at 5.01 µM. hit rate 4.9% among 22,000. AID 651903; in the data active means activity score above about 55%; inconclusive means no clear call, values can overlap the other calls;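 further: parasites and compound incubated about four days before reading; 0% = median of neutral control wells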
A1 apoptosis 2: compounds inhibiting A1, read as caspase activation. MEF A1-2A-BIM cells, caspase-Glo luminescence, 3 h; percent of clofoctol response, DMSO zero. AID 2465. 24,000 tested, under 10 active. caspase activation, % (no concentration beside the values); in the data active means caspase activation above about 5.9%; inconclusive means no clear call, values can overlap the other calls; inactive means below about 2.2%
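Material: A1-2A-BIM-expressing MEF cells. Buffer or medium: RPMI-1640 plus 10% FBS. Incubation: cells settled overnight, compound exposure 3 h at 37 °C, 5% CO2. Signal: Caspase-Glo 3/7 luminescence, 1 h at room temperature.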
INS-1E rescue: preserves ATP levels in cytokine-treated INS-1E cells | INS-1E cytokine-induced death, ATP luminescence, 48 h; normalised: neutral wells 0, positive control 100 | protection from cytokine-induced ATP loss, % at 10 µM | hit rate 0.1% among 20,000 | AID 488910;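 active means mean replicate protection from cytokine-induced ATP loss at least 50% and at least 75% of replicates each reaching 50%; inconclusive means meets only one of the two criteria, mean or replicate share; inactive means fails both the mean and replicate share criteria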
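Assay system: INS-1E rat insulinoma cells. Amount: 8000 cells per well. Medium: phenol-red-free RPMI with 5% fetal bovine serum. Reagent: IL-1β, TNF-α and IFN-γ cytokine mix. Doses: one compound concentration, pin transfer. Schedule: 48 h co-treatment, 10 min post-lysis read. Detection: CellTiter-Glo luminescence measuring cellular ATP.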
* hit, by the source's call.

`C[C@@H]1CN([C@H](C)CO)C(=O)Cc2cc(NS(=O)(=O)c3ccc(Cl)cc3)ccc2O[C@@H]1CN(C)Cc1ccc(Cl)c(Cl)c1` gave T cruzi intra 67* and INS-1E rescue -65.
`COc1ccc(CN(C)C[C@H]2Oc3ccc(NC(=O)Nc4ccc(F)cc4)cc3C(=O)N([C@H](C)CO)C[C@H]2C)cc1` gave T cruzi intra -20, A1 apoptosis 2 0 and INS-1E rescue -3.
Screening Cc1ccc(/C=N/NC(=O)c2ccccn2)o1 returned T cruzi intra 2, A1 apoptosis 2 -4 and INS-1E rescue -3.
Screening C[C@@H]1CN([C@@H](C)CO)C(=O)c2cccc(NC(=O)c3ccncc3)c2O[C@H]1CN(C)C(=O)Nc1ccccc1 returned T cruzi intra -3, A1 apoptosis 2 -1 and INS-1E rescue 9.
Screening CC(C)NC(=O)Nc1ccc2c(c1)CC(=O)N([C@H](C)CO)C[C@H](C)[C@H](CN(C)Cc1ccc(C(=O)Nc3ccccc3N)cc1)O2 returned T cruzi intra 68* and INS-1E rescue 6.
Screening COC(=O)CCCCCCC(=O)N/N=C/c1ccccc1 returned A1 apoptosis 2 -1.
COc1ccc(S(=O)(=O)Nc2cccc3c2O[C@@H](CN(C)C(=O)Nc2cccc4ccccc24)[C@@H](C)CN([C@@H](C)CO)C3=O)cc1 was read as T cruzi intra 8 and INS-1E rescue 3.
`CC(C)NC(=O)Nc1ccc2c(c1)C(=O)N([C@H](C)CO)C[C@@H](C)[C@H](CN(C)Cc1ccc(C(F)(F)F)cc1)O2` gave T cruzi intra -16 and A1 apoptosis 2 -1.
Screening C[C@H](CO)N1C[C@H](C)[C@@H](CN(C)C(=O)Nc2ccc(C(F)(F)F)cc2)Oc2ccc(NC(=O)Nc3ccc(C(F)(F)F)cc3)cc2C1=O returned T cruzi intra inconclusive and INS-1E rescue -103.
For C[C@@H]1CN([C@@H](C)CO)C(=O)c2cccc(NC(=O)C3CCCCC3)c2O[C@@H]1CN(C)Cc1ccc(C(=O)Nc2ccccc2N)cc1 the results were T cruzi intra 61* and INS-1E rescue 47.
`COc1ccc(S(=O)(=O)Nc2cccc3c2O[C@@H](CN(C)S(=O)(=O)c2cn(C)cn2)[C@@H](C)CN([C@H](C)CO)C3=O)cc1` gave T cruzi intra -16, A1 apoptosis 2 2 and INS-1E rescue 3.
For Cc1noc(C)c1S(=O)(=O)N(C)C[C@@H]1OCCCC[C@H](C)Oc2ccc(NC(=O)Nc3ccc(C(F)(F)F)cc3)cc2C(=O)N([C@H](C)CO)C[C@H]1C the results were A1 apoptosis 2 0.
For C[C@@H]1CN([C@@H](C)CO)C(=O)Cc2cc(NC(=O)Nc3ccc(C(F)(F)F)cc3)ccc2O[C@@H]1CN(C)Cc1ccc(Oc2ccccc2)cc1 the results were T cruzi intra 74*, A1 apoptosis 2 -1 and INS-1E rescue -8.
O=C(N/N=C/c1ccc(O)cc1O)c1ccccc1O was read as T cruzi intra 67*, A1 apoptosis 2 -11 and INS-1E rescue -128.
For Cc1noc(C)c1NC(=O)Nc1ccc2c(c1)C(=O)N([C@@H](C)CO)C[C@H](C)[C@H](CN(C)S(=O)(=O)c1cccs1)O2 the results were T cruzi intra 2 and INS-1E rescue 9.
For C[C@H]1CN([C@@H](C)CO)C(=O)c2cccc(NC(=O)c3nc4ccccc4s3)c2O[C@@H]1CN(C)S(=O)(=O)c1ccc(Cl)cc1 the results were T cruzi intra 78*, A1 apoptosis 2 -1 and INS-1E rescue -17.
For C[C@@H]1CN([C@H](C)CO)C(=O)c2cccc(NC(=O)NC3CCCCC3)c2O[C@@H]1CN(C)Cc1ccc(-c2ccccc2)cc1 the results were T cruzi intra 70* and INS-1E rescue -32.
Cc1ccc(S(=O)(=O)N(C)C[C@H]2OCc3cnnn3CCCC(=O)N([C@H](C)CO)C[C@@H]2C)cc1 was read as T cruzi intra -12.
`C[C@@H]1CN([C@H](C)CO)C(=O)c2cc(NC(=O)Nc3ccccc3)ccc2O[C@H]1CN(C)CC1CCCCC1` gave T cruzi intra -22, A1 apoptosis 2 2 and INS-1E rescue -15.
For C[C@H](CO)N1C[C@H](C)[C@H](CN(C)C(=O)Nc2ccc(C(F)(F)F)cc2)Oc2c(NC(=O)NC3CCCCC3)cccc2C1=O the results were T cruzi intra 75*, A1 apoptosis 2 1 and INS-1E rescue -26.
For Cc1noc(C)c1S(=O)(=O)Nc1ccc2c(c1)C(=O)N([C@@H](C)CO)C[C@@H](C)[C@@H](CN(C)S(=O)(=O)c1cccs1)OCCCC[C@H](C)O2 the results were A1 apoptosis 2 2.
`C[C@H](CO)N1C[C@H](C)[C@H](CN(C)C(=O)Nc2ccc(F)cc2)Oc2ncc(C#Cc3ccc(F)cc3)cc2C1=O` gave T cruzi intra 26.
For C[C@@H]1CCCCO[C@@H](CN(C)S(=O)(=O)c2ccc(Cl)cc2)[C@@H](C)CN([C@H](C)CO)C(=O)c2cc(NC(=O)Nc3ccc(C(F)(F)F)cc3)ccc2O1 the results were T cruzi intra 51 and INS-1E rescue -9.
`C[C@H]1CN([C@@H](C)CO)C(=O)Cc2cc(NC(=O)Nc3ccccc3)ccc2O[C@@H]1CN(C)C(=O)Nc1cccc2ccccc12` gave T cruzi intra 2 and INS-1E rescue -12.
`O=C(N/N=C/c1cc(O)ccc1Br)c1ccccc1O` gave T cruzi intra -7, A1 apoptosis 2 -6 and INS-1E rescue -45.
For C[C@@H]1CN([C@H](C)CO)C(=O)Cc2cc(NC(=O)Nc3ccccc3)ccc2O[C@H]1CN(C)Cc1ccc(Oc2ccccc2)cc1 the results were T cruzi intra 49 and INS-1E rescue -46.
O=C(CCCCCC(=O)N/N=C/c1ccc2ccccc2n1)NO was read as A1 apoptosis 2 -2.
C[C@@H]1CN([C@@H](C)CO)C(=O)c2cc(NC(=O)CCC(F)(F)F)ccc2O[C@@H](C)CCCCO[C@@H]1CN(C)Cc1ccc(C(=O)O)cc1 was read as A1 apoptosis 2 1.
Screening C[C@@H]1CN([C@H](C)CO)C(=O)c2cccc(NS(=O)(=O)c3ccc(F)cc3)c2O[C@H]1CN(C)S(=O)(=O)c1ccc(Cl)cc1 returned T cruzi intra -4 and INS-1E rescue 6.
`C[C@@H]1CCCCO[C@H](CN(C)C(=O)Nc2ccc(F)cc2)[C@H](C)CN([C@H](C)CO)C(=O)c2cc(NS(=O)(=O)c3ccc(Cl)cc3)ccc2O1` gave A1 apoptosis 2 1.

High-throughput results: PubChem, Broad Institute
